Where two headings read alike, the source gives them in different places.
How the values were obtained:
[1] = test system: LEF/TCF; experiment: TCF reporter activity in DISC1 knockdown cells; assay type: cell-based
[2] = test system: adult hippocampal progenitor proliferation in dentate gyrus; assay type: in vivo, mouse; settings: 2 mg/kg every other day for 2 weeks, n=5
[3] = test system: DISC1 knockdown AHP cells; experiment: BrdU incorporation in DISC1 knockdown AHP cells; assay type: cell-based
Summary of the method: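 Lentivirus-transduced AHPs (GFP marker) seeded on polyornithine/fibronectin-coated coverslips and pulsed with BrdU (10 µM) in medium for 2 hours. Fixed in 4% paraformaldehyde and immunostained for BrdU. Five random fields and over 500 cells counted per experiment. Read-out is the percentage of GFP-positive cells also BrdU-positive.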

[4] = test system: neural progenitor proliferation in mouse embryonic brains; experiment: BrdU labeling in shRNA electroporated embryonic brains; assay type: in vivo
[5] = test system: GSK3β; experiment: In vitro GSK3β kinase assay; assay type: biochemical; settings: for Inhibition of GSK3β: in vitro kinase assay
[6] = test system: GSK3β; experiment: GSK3β surface plasmon resonance; assay type: binding; settings: SPR, peptide 25 µM

Q: How did the TCF activity [1] turn out when `Cc1c[nH]c(-c2cnc(NCCNc3ccc(C#N)cn3)nc2-c2ccc(Cl)cc2Cl)n1` [CHIR-99021] was run?
A: Its TCF activity is “rescued TCF activity in DISC1 knockdown cells to control levels”.

Q: Which “Number of BrdU positive cells” value ([2]; DISC1 shRNA-1 injected mice) does the source give for `Cn1cc(C2=C(c3ccc(Cl)cc3Cl)C(=O)NC2=O)c2ccccc21` [SB-216763] here?
A: Its value is “rescued the reduction in BrdU positive cells”.

Q: And the “Number of BrdU positive cells” value ([2]; mice infected with control virus)?
A: The value was “significantly increased”.

Q: What about the “Cell proliferation evaluated by BrdU incorporation” value [3] of the same molecule?
A: The value was “restored cell proliferation”.

Q: What about the BrdU labeling index ([4]; DISC1 shRNA electroporated embryonic brains) of the same molecule?
A: Its BrdU labeling index is “rescued the BrdU labeling index”.

Q: And the BrdU labeled cells ([4]; control shRNA electroporated mouse embryonic brains)?
A: The BrdU labeled cells was “increased BrdU labeled cells”.

Q: What about the TCF activity [1] of the same molecule?
A: Its TCF activity is “rescued TCF activity in DISC1 knockdown cells to control levels”.

Q: Which “Inhibition of GSK3β kinase activity” value ([5]; data not shown, concentration not given) does the source give for “DISCtide2: 15-mer peptide that encompasses mDISC1 amino acids 211 to 225 (SFSFIQLSLGAAGER)” here?
A: Its value is “failed to inhibit”.

Q: And the “Percent theoretical maximal response” value [6]?
A: Its value is 238%.

Q: Which results are given for “DISCtide-1: synthesized peptide from mDISC1 spanning amino acids 195 to 238 (PADIASLPGFQDTFTSSFSFIQLSLGAAGERGEAEGCLPSREAE)”?
A: Potency of GSK3β inhibition compared with L803-mts ([5]; dose-response curve, n=3): more potently than L803-mts; Dose dependence of inhibition of recombinant GSK3β catalytic activity ([5]; in vitro): dose dependent; Inhibition of GSK3β ([5]; 10 µM peptide): inhibited; Percent theoretical maximal response [6]: 197%

Q: How did the “Inhibition of GSK3β” value ([5]; 80 µM peptide) turn out when “Peptide-neg: synthesized peptide from mDISC1 spanning amino acids 40–77 (GYMRSTAGSGIGFLSPAVGMPHPSSAGLTGQQSQHSQS)” was run?
A: Its value is “did not inhibit”.

Q: What about the “Percent theoretical maximal response” value [6] of the same molecule?
A: The value was 62%.

Reference: article PMC2704382 (Cell, 2009)
